According to ChEMBL document CHEMBL4706564 (Eur J Med Chem, 2020):

Legend:
HEK-293T = test: (§1) Cytotoxicity against human HEK293T cells incubated for 48 hrs by MTT assay; type: cell-based; conditions: hek-293t, 48 h
Outline: (§2)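 HEK293T cells at 10⁵ cells/ml were added to two-fold compound dilutions in 10% DMEM and incubated 48 h at 37 °C, 5% CO2. MTT (5 mg/ml stock in PBS, 1/10 volume) was added for 2 h, and formazan was dissolved in DMSO before reading optical density. Each concentration was run in triplicate. CC50 was the concentration giving 50% cell death, or halving OD versus control.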

Vero = test: (§3) Cytotoxicity against African green monkey Vero cells assessed as reduction in cell survival incubated for 10 days by neutral red dye based colorimetric analysis; conditions: chlorocebus sabaeus, vero, 240 h; time 10 day
Outline: (§4)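 Confluent Vero monolayers received six concentrations from 3-fold serial dilutions in DMEM of DMSO-dissolved compound, plus medium without virus. After 10 days at 37 °C, 5% CO2, cells were stained with neutral red and read at 490 nm. CC50 came from a 4-parameter fit, with at least 3 analyses per compound.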

Marburgvirus [1] = test: Antiviral activity against MARV Popp infected in African green monkey Vero cells assessed as inhibition of viral infection by measuring reduction in virus-induced cytotoxicity incubated for 10 days by neutral red dye based colorimetric analysis; type: functional, organism-based; conditions: vero
Zaire ebolavirus = test: Antiviral activity against Zaire ebolavirus infected in African green monkey Vero cells assessed as inhibition of viral infection by measuring […] incubated for 10 days by neutral red dye based colorimetric analysis; type: functional, organism-based
[2] = Acute toxicity in ICR mouse assessed as animal death at 0.14 to 1.08 g/kg, ig and measured for 7 days; conditions: in vivo, po, 168 h, dose 0.14-1.08 g/Kg, time 7 day
Outline: (§5)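 Outbred ICR mice, randomised into groups of 2. Each group got a single oral gavage dose of 1.08, […], 0.27 or 0.14 g/kg, given as a suspension in 10% DMSO in water at 0.1 mL/10 g. Controls received solvent only. Survival was recorded over 7 days.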

[3] = Acute toxicity in ig dosed ICR mouse; type: organism-based; conditions: in vivo, po; outline: as §5
cells [4] = type: cell-based, Ebolavirus, HEK293T; conditions: Orthoebolavirus, Mayinga, HEK-293T
cells [5] = type: cell-based, HEK293T; conditions: Vesicular stomatitis virus, HEK-293T
[6] = as §1; type: cell-based, HEK-293T; conditions: HEK293T cells; outline: as §2
[7] = as §3; conditions: chlorocebus sabaeus, Vero cells; time 10 day; outline: as §4
Influenza A virus = test: Antiviral activity against Influenza A virus (H1N1); type: functional, organism-based
in vitro = conditions: human, HEK293T cells
Ebolavirus [8] = test: Antiviral activity against eGFP-positive VSV-G pseudotyped EBOV infected in human U2OS cells assessed as reduction in virus entry cells pre-incubed with compound for 1 hr followed by viral infection and measured after 12 to 14 hrs by fluorescence microscopic analysis; type: functional, organism-based; conditions: Orthoebolavirus
Ebolavirus [9] = test: Antiviral activity against VSV-G pseudotyped EBOV infected in human HeLa cells; type: functional, organism-based; conditions: Orthoebolavirus
Marburgvirus [10] = test: Antiviral activity against VSV-G pseudotyped MARV infected in human HeLa cells; type: functional, organism-based; conditions: Orthomarburgvirus

Row | Structure (SMILES) | CC50 (HEK-293T) [µM] | CC50 (Vero) [µM] | IC50 (Marburgvirus [1]; read-out: IC50) [µM] | IC50 (Zaire ebolavirus; vero, read-out: IC50) [µM] | IC50 (cells [4]) [µM] | IC50 (cells [5]) [µM] | CC50 at 240 h [7] [µM] | IC50 (Influenza A virus) [µM] | other results
1 | CC1(C)[C@H]2CC[C@]1(C)[C@H](OC(=O)CCN1CCCCC1)C2.Cl | 87 | 279 | 18.1 | 9.1 |  |  |  |  | Activity [2]: Non-Toxic; LD50 [3]: > 1000 mg/kg
2 | CN1CCN(CCC(=O)O[C@@H]2C[C@@H]3CC[C@@]2(C)C3(C)C)CC1 |  |  |  |  | 0.3 | 173 | 61.4 | 1.9 | CC50 at 48 h [6]: 282 µM; IC50 (Marburgvirus [1]): Not Active; IC50 (Zaire ebolavirus; vero): Not Active; selectivity ratio (in vitro): 870
3 | CCCNC(=O)[C@@H]1O[C@H]1C(=O)N[C@@H](Cc1ccc(C)cc1)C(=O)N[C@H](C(=O)N1CCN(Cc2ccccc2)CC1)c1ccccc1 |  |  |  |  |  |  |  |  | IC50 (Ebolavirus [8]): 0.07 µM
4 | CC1(C)[C@H]2CC[C@]1(C)[C@H](OC(=O)CCN1CCOCC1)C2 |  |  |  |  | 8.5 | 320 | 122 | 12.2 | CC50 at 48 h [6]: 305 µM; IC50 (Marburgvirus [1]): Not Active; IC50 (Zaire ebolavirus; vero): Not Active; selectivity ratio (in vitro): 36
5 | CC1(C)[C@H]2CC[C@]1(C)[C@H](OC(=O)CCN1CCCCC1)C2 | 290 |  | 3.7 | 47.5 |  | 93 | 443 | 7.8 | 
6 | O=[N+]([O-])c1cc(S(=O)(=O)NCCN2CCOCC2)ccc1Sc1nnnn1-c1ccccc1 |  |  |  |  |  |  |  |  | IC50 (Ebolavirus [9]): 1.9 µM; IC50 (Marburgvirus [10]): 12.9 µM
7 | N#Cc1c(NCCN)nc(-c2ccccc2)c2c1CCCC2 |  |  |  |  |  |  |  |  | IC50 (Ebolavirus [9]): 24.4 µM; IC50 (Marburgvirus [10]): 6.2 µM
8 | CC1CCN(CCC(=O)O[C@@H]2C[C@@H]3CC[C@@]2(C)C3(C)C)CC1 [listing 1 of 2 here] | 280 | 69.3 | 2.2 |  | 0.3 |  |  | 15.3 | IC50 (Zaire ebolavirus; Zaire ebolavirus, Vero, 240 h, read-out: IC50): 54.3 µM
9 | CC1CCN(CCC(=O)O[C@@H]2C[C@@H]3CC[C@@]2(C)C3(C)C)CC1 [listing 2 of 2 here] | 69.8 | 144 | 5.7 | 64.7 |  |  |  |  | 
